# Legend:
# Root [1] = test: Drug metabolism in Geranium molle root assessed as transformation to pratensein at 20 uM after 14 days measured per gm of dry weight by LC-MS analysis; type: ADME; settings: 336 h
# Summary of the method: (§1)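 Pregerminated seeds, 14 per container, transplanted onto 0.5% agar medium containing biochanin A. Grown at 24 ± 1 °C under a 16 h light/8 h dark photoperiod and harvested 14 days after transplanting. Roots and shoots collected separately, blotted, washed twice, then freeze-dried. Tissue extracted by ASE at 40 °C and analysed by LC-ESI-MS against commercial standards. Two replicates per treatment.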
# Root [2] = test: Drug metabolism in Silene noctiflora root assessed as transformation to genistein at 400 uM after 14 days measured per gm of dry weight by LC-MS analysis; type: ADME; settings: 336 h; summary of the method: as §1
# Root [3] = test: Drug metabolism in Echinochloa crus-galli (barnyard grass) root assessed as transformation to pratensein at 400 uM after 14 days measured per gm of dry weight by LC-MS analysis; type: ADME; settings: 336 h; summary of the method: as §1
# Root [4] = test: Drug metabolism in Echinochloa crus-galli (barnyard grass) root assessed as transformation to p-coumaric acid at 400 uM after 14 days measured per gm of dry weight by LC-MS analysis; type: ADME; settings: 336 h; summary of the method: as §1
# Root [5] = test: Drug metabolism in Echinochloa crus-galli (barnyard grass) root assessed as transformation to genistein at 20 uM after 14 days measured per gm of dry weight by LC-MS analysis; type: ADME; settings: 336 h; summary of the method: as §1
# Shoot [6] = test: Drug metabolism in Silene noctiflora shoot assessed as transformation to p-coumaric acid at 400 uM after 14 days measured per gm of dry weight by LC-MS analysis; type: ADME; settings: 336 h; summary of the method: as §1
# Shoot [7] = test: Drug metabolism in Geranium molle shoot assessed as transformation to dihydrobiochanin A at 20 uM after 14 days measured per gm of dry weight by LC-MS analysis; type: ADME; settings: 336 h; summary of the method: as §1
# Root [8] = test: Drug metabolism in Silene noctiflora root assessed as transformation to dihydrobiochanin A at 20 uM after 14 days measured per gm of dry weight by LC-MS analysis; type: ADME; settings: 336 h; summary of the method: as §1
# Shoot [9] = test: Drug metabolism in Silene noctiflora shoot assessed as transformation to genistein at 400 uM after 14 days measured per gm of dry weight by LC-MS analysis; type: ADME; settings: 336 h; summary of the method: as §1
# Shoot [10] = test: Drug metabolism in Echinochloa crus-galli (barnyard grass) shoot assessed as transformation to sissotrin at 20 uM after 14 days measured per gm of dry weight by LC-MS analysis; type: ADME; settings: 336 h; summary of the method: as §1
# Shoot [11] = test: Drug metabolism in Echinochloa crus-galli (barnyard grass) shoot assessed as transformation to pratensein at 400 uM after 14 days measured per gm of dry weight by LC-MS analysis; type: ADME; settings: 336 h; summary of the method: as §1
# Shoot [12] = test: Drug metabolism in Geranium molle shoot assessed as transformation to genistein at 400 uM after 14 days measured per gm of dry weight by LC-MS analysis; type: ADME; settings: 336 h; summary of the method: as §1
# Root [13] = test: Drug metabolism in Silene noctiflora root assessed as transformation to sissotrin at 20 uM after 14 days measured per gm of dry weight by LC-MS analysis; type: ADME; settings: 336 h; summary of the method: as §1
# Shoot [14] = test: Drug metabolism in Geranium molle shoot assessed as transformation to pratensein at 20 uM after 14 days measured per gm of dry weight by LC-MS analysis; type: ADME; settings: 336 h; summary of the method: as §1
# Shoot [15] = test: Drug metabolism in Silene noctiflora shoot assessed as transformation to genistein at 20 uM after 14 days measured per gm of dry weight by LC-MS analysis; type: ADME; settings: 336 h; summary of the method: as §1
# Shoot [16] = test: Drug uptake in Silene noctiflora shoot at 20 uM after 14 days measured per gm of dry weight by LC-MS analysis; type: ADME; settings: 336 h
# Summary of the method: (§2)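 Pregerminated seeds (14 per container) were grown on 20 mL 0.5% agar medium containing biochanin A, at 24 ± 1 °C with a 16 h light/8 h dark cycle. There were two replicates per treatment: 14 containers for S. noctiflora, 9 for G. molle and E. crus-galli. At 14 days, roots and shoots were harvested separately, washed, blotted and freeze-dried. Extraction was ASE at 40 °C, 1600 psi, 3 cycles. Analysis was LC-ESI-MS SIM against standards.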
# Shoot [17] = test: Drug metabolism in Geranium molle shoot assessed as transformation to pratensein at 400 uM after 14 days measured per gm of dry weight by LC-MS analysis; type: ADME; settings: 336 h; summary of the method: as §1
# Shoot [18] = test: Drug metabolism in Geranium molle shoot assessed as transformation to sissotrin at 20 uM after 14 days measured per gm of dry weight by LC-MS analysis; type: ADME; settings: 336 h; summary of the method: as §1
# Shoot [19] = test: Drug metabolism in Geranium molle shoot assessed as transformation to sissotrin at 400 uM after 14 days measured per gm of dry weight by LC-MS analysis; type: ADME; settings: 336 h; summary of the method: as §1
# Root [20] = test: Drug uptake in Echinochloa crus-galli (barnyard grass) root at 20 uM after 14 days measured per gm of dry weight by LC-MS analysis; type: ADME; settings: 336 h; summary of the method: as §2
# Shoot [21] = test: Drug uptake in Geranium molle shoot at 400 uM after 14 days measured per gm of dry weight by LC-MS analysis; type: ADME; settings: 336 h; summary of the method: as §2
# Shoot [22] = test: Drug metabolism in Silene noctiflora shoot assessed as transformation to sissotrin at 400 uM after 14 days measured per gm of dry weight by LC-MS analysis; type: ADME; settings: 336 h; summary of the method: as §2
# Shoot [23] = test: Drug uptake in Silene noctiflora shoot at 400 uM after 14 days measured per gm of dry weight by LC-MS analysis; type: ADME; settings: 336 h; summary of the method: as §2
# Root [24] = test: Drug metabolism in Silene noctiflora root assessed as transformation to dihydrobiochanin A at 400 uM after 14 days measured per gm of dry weight by LC-MS analysis; type: ADME; settings: 336 h; summary of the method: as §1
# Shoot [25] = test: Drug metabolism in Echinochloa crus-galli (barnyard grass) shoot assessed as transformation to pratensein at 20 uM after 14 days measured per gm of dry weight by LC-MS analysis; type: ADME; settings: 336 h; summary of the method: as §1
# Leaf = test: Drug recovery in leaf of Secale cereale (rye) at 50 ng/g by LC-MS analysis
# Shoot [26] = test: Drug metabolism in Echinochloa crus-galli (barnyard grass) shoot assessed as transformation to genistein at 20 uM after 14 days measured per gm of dry weight by LC-MS analysis; type: ADME; settings: 336 h; summary of the method: as §1
# Root [27] = test: Drug metabolism in Geranium molle root assessed as transformation to sissotrin at 400 uM after 14 days measured per gm of dry weight by LC-MS analysis; type: ADME; settings: 336 h; summary of the method: as §1
# Root [28] = test: Drug metabolism in Echinochloa crus-galli (barnyard grass) root assessed as transformation to sissotrin at 20 uM after 14 days measured per gm of dry weight by LC-MS analysis; type: ADME; settings: 336 h; summary of the method: as §1
# Root [29] = test: Drug metabolism in Geranium molle root assessed as transformation to sissotrin at 20 uM after 14 days measured per gm of dry weight by LC-MS analysis; type: ADME; settings: 336 h; summary of the method: as §1
# Silene noctiflora = test: Phytotoxicity against Silene noctiflora assessed as root growth inhibition after 2 weeks by agar medium bioassay; type: functional, organism-based; settings: 336 h
# Summary of the method: (§3)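 Agar bioassay with eight biochanin A doses (0–400 µM). Seeds were pregerminated 48 h at room temperature, then 10 seedlings (1–2 mm radicle) were placed per Petri dish. Plants grew 2 weeks at 24 ± 1 °C under a 16 h light/8 h dark cycle. Root length was measured, and EC values were taken from a four-parameter log-logistic nonlinear regression fit.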
# Root [30] = test: Drug metabolism in Geranium molle root assessed as transformation to p-coumaric acid at 400 uM after 14 days measured per gm of dry weight by LC-MS analysis; type: ADME; settings: 336 h; summary of the method: as §1
# Geranium molle = test: Phytotoxicity against Geranium molle assessed as root growth inhibition after 2 weeks by agar medium bioassay; type: functional, organism-based; settings: 336 h; summary of the method: as §3
# Root [31] = test: Drug uptake in Geranium molle root at 400 uM after 14 days measured per gm of dry weight by LC-MS analysis; type: ADME; settings: 336 h; summary of the method: as §2
smiles,measurement,setting,value
COc1ccc(-c2coc3cc(O)cc(O)c3c2=O)cc1 [BIOCHANIN],Drug metabolism,Root [1],0.66 µmol
same,Drug metabolism,Root [2],0.13 µmol
same,Drug metabolism,Root [3],0.35 µmol
same,Drug metabolism,Root [4],0.11 µmol
same,Drug metabolism,Root [5],0.07 µmol
same,Drug metabolism,Shoot [6],0.01 µmol
same,Drug metabolism,Shoot [7],0.01 µmol
same,Drug metabolism,Root [8],0.01 µmol
same,Drug metabolism,Shoot [9],0.15 µmol
same,Drug metabolism,Shoot [10],0 µmol
same,Drug metabolism,Shoot [11],0.24 µmol
same,Drug metabolism,Shoot [12],0.12 µmol
same,Drug metabolism,Root [13],1.72 µmol
same,Drug metabolism,Shoot [14],0.02 µmol
same,Drug metabolism,Shoot [15],0.24 µmol
same,Drug uptake,Shoot [16],0.76 µmol
same,Drug metabolism,Shoot [17],0.05 µmol
same,Drug metabolism,Shoot [18],1.5 µmol
same,Drug metabolism,Shoot [19],2.41 µmol
same,Drug uptake,Root [20],1.75 µmol
same,Drug uptake,Shoot [21],1.13 µmol
same,Drug metabolism,Shoot [22],4.34 µmol
same,Drug uptake,Shoot [23],1.11 µmol
same,Drug metabolism,Root [24],0.07 µmol
same,Drug metabolism,Shoot [25],0.47 µmol
same,Drug recovery,Leaf,93%
same,Drug metabolism,Shoot [26],0.28 µmol
same,Drug metabolism,Root [27],123.61 µmol
same,Drug metabolism,Root [28],0.48 µmol
same,Drug metabolism,Root [29],36.06 µmol
same,EC25,Silene noctiflora,5.2 µM
same,EC50,Silene noctiflora,35.8 µM
same,Drug metabolism,Root [30],0.05 µmol
same,EC25,Geranium molle,> 400 µM
same,EC50,Geranium molle,> 400 µM
same,Drug uptake,Root [31],11.46 µmol

# Source: ChEMBL document CHEMBL3046081, “Phytotoxic effect, uptake, and transformation of biochanin A in selected weed species” (J Agric Food Chem, 2012)
